The nature of assay [1]: S. cerevisiae growth inhibition in permissive medium (OD615), pilot counter-assay for S. cerevisiae lifespan shortening project, permissive growth control (AID 705;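 active means growth inhibition above 25% in both replicates, a cutoff set 3 SD above the mean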). The conditions noted are these: OD615, 24 h, at 10 µM, stronger effect = higher value. The essentials:
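System: engineered DeaD yeast; Medium: permissive raffinose/galactose medium; Compound dosing: 10 µM single dose, 0.25% DMSO; Incubation: 4 h cell pre-growth, 24 h exposure at 30 °C; Technique: OD at 615 nm; Evaluation: growth inhibition from lowered OD615 after 24 h.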

A short description of assay [2]: S. cerevisiae growth inhibition in restrictive medium, OD615, pilot screen, restrictive growth control, yeast lifespan reduction project (AID 706;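 active means growth inhibition above a set limit, 3 SD over mean compound inhibition, in both replicates, cut at about 43% in these data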;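 further: modified DeaD lifespan yeast strain shifted to restrictive glucose medium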). The conditions noted are these: OD615, 48 h, at 10 µM, stronger effect = higher value. The gist of the method: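 Material: modified S. cerevisiae; buffer or medium: CSMM-D glucose medium; doses: one concentration, 10 µM final, 0.25% DMSO; incubation: 48 h compound exposure at 30 °C; detection: optical density at 615 nm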

The nature of assay [3]: doxorubicin toxicity protection in MRP-1 cells – H69AR cells, CellTiter-Glo, duplicate, MRP-1 activator project, pilot screen (AID 807;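 active means viability increase at or above a cutoff of the median across tested compounds plus 3 SD, cut at about 8.5% in these data, passing the limit was not always enough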;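 further: compound pretreatment 18-22 h then 72 h combined with doxorubicin; 0% = doxorubicin alone and 100% = vehicle without doxorubicin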). The conditions noted are these: H69AR viability with doxorubicin, CellTiter-Glo luminescence; at 10 µM; stronger effect = higher value. In general terms: ATP-based viability assays read luminescence as a measure of living cells.
Assay [4] is described as follows: viability of HCT116 without oncogenic beta-catenin – human colon tumor cells, pilot screen (AID 823;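 active means cell viability at or below a set limit in both duplicate runs, the limit being the all-compound median minus 4 SD, cut at about 23% in these data, passing the limit was not always enough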;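 further: 0% = wells killed by 20 µM Hyamine and 100% = untreated DMSO cell wells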). The conditions noted are these: HCT116 beta-catenin knockout viability, CellTiter-Glo, 60 h; at 10 µM; stronger effect = lower value.
A short description of assay [5]: viability of PTEN-null HCT116 cells – cell-based, HCT116 clonal line, CellTiter-Glo, pilot screen (AID 824;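 active means viability at or below 27.92% in each of two runs, the all-compound median minus 4 SD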;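 further: 0% = 20 µM Hyamine control and 100% = vehicle cell control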). The conditions noted are these: HCT116 PTEN-deleted viability, 60 h, at 10 µM, stronger effect = lower value.
Assay [6] is described as follows: RAM pathway blockade in budding yeast – dse1pr::URA3 reporter, 5-FOA selection, pilot screen (AID 869).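 Further: 0% = DMSO wells with no growth and 100% = 10 µM 1-NA-PP1 with full growth; RAM network block rescues cells from 5-FOA so hits raise OD615 growth.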 The conditions noted are these: S. cerevisiae dse1pr::URA3 5-FOA growth, OD615, 2 d; at 10 µM; stronger effect = higher value; strain carries analog-sensitive mutant Cbk1 kinase.
Assay [7] in a line: RAM signaling pathway blockade in yeast – S. cerevisiae, Pdr1DBD-CYC8 efflux-inhibited sensitized strain, primary screen (AID 1298;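 active means RAM network inhibition above 8.4% in each of two replicates, 3 SD over the compound average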;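 further: 0% = DMSO untreated cells without growth and 100% = 10 µM 1-NA-PP1 full growth; higher means more yeast growth rescued from 5-FOA killing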). The conditions noted are these: S. cerevisiae cbk1-as DSE1-URA3 strain, 5-FOA growth OD615, 2 d; at 50 µM; stronger effect = higher value.

Structures are written as SMILES. Unmarked numbers belong to inactive results. Results filed as inconclusive are left out. Calls of active or inactive are those of the source.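 How the source made its calls, unless noted: active means inhibition over a set limit, the all-compound mean plus 3 SD, in both replicate runs; inconclusive means over that limit in just one replicate run; inactive means at or under that limit in both runs.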

`COc1ccccc1-c1coc2cc(O)cc(O)c2c1=O`: the values for the growth inhibition in assay [1] and in assay [2] were 3.81% and 9.45%, respectively. Moreover, the viability increase in assay [3] was 0.63%. Also, the viability (usually a read-out of living cells in per cent, often relative to untreated cells) in assay [4] is 93.4%; in assay [5], 92.6%. For the same compound, in assay [6], the inhibition (usually the change of the read-out against control, counted positive when it falls) is 0.26%. In assay [7], the RAM network inhibition was 0.05%.
For `Cc1nc(N2CCN(C)CC2)c2sc(=S)n(-c3ccccc3)c2n1`, the results for the growth inhibition in assay [1] and in assay [2] were -1.92% and -1.67%, respectively. The viability increase in assay [3] was -4.61%. The viability is 93.4% in assay [4] and 86.1% in assay [5]. Besides, the inhibition in assay [6] is 1.31%. Further, the RAM network inhibition in assay [7] is 3.03%.
Turning to `COCCn1c(C)cc(C(=O)CSc2nnc3ccccn23)c1C`, the growth inhibition in assay [1] is 8.47%; in assay [2] it was 3.52%. Further, the viability increase in assay [3] was -1.95%. The viability in assay [4] is 98.8%; in assay [5] it was 91.7%. Also, in assay [6], the inhibition is 0.76%. In addition, the RAM network inhibition in assay [7] is 2.51%.
Regarding `Cc1cc(C)n(-c2nc(NC(C)(C)C)nc(NC(C)(C)C)n2)n1`, the growth inhibition in assay [1] is -11.5%; in assay [2] it was 11.4%. The viability increase in assay [3] was -2.08%. The viability in assay [4] is 8.58% (active); in assay [5] it was 11.2% (active). For the same compound, the inhibition in assay [6] is 2.85%. In assay [7], the RAM network inhibition is 5.62%.
For `COc1cccc(-c2nc(C(N)=O)c3[nH]c(=O)n(-c4cccc(Cl)c4)c3n2)c1OC`, the growth inhibition was -21.4% in assay [1] and -28.5% in assay [2]. In addition, the viability increase in assay [3] is -4.45%. Moreover, the figures for the viability in assay [4] and in assay [5] were 75.5% and 72.5%, respectively. Also, in assay [6], the inhibition was 4.14%. The RAM network inhibition in assay [7] was 3.65%.
With `O=C(NCC1CCCO1)c1ccc2c(=O)n(CCc3ccccc3)c(=O)[nH]c2c1` (stereo unspecified), the growth inhibition in assay [1] was -3.02%; in assay [2] it was -27%. Besides, in assay [3], the viability increase was -1.15%. For the same compound, the viability in assay [4] is 104%; in assay [5] it was 102%. Moreover, the inhibition in assay [6] was 4.28%. Further, the RAM network inhibition in assay [7] is 3.8%.
For the compound `CCOC(=O)c1ccc(N2CSC3=C(C#N)C(c4ccc(OC)cc4OC)CC(=O)N3C2)cc1` (stereo unspecified), the figures for the growth inhibition in assay [1] and in assay [2] were 6.21% and 24.4%, respectively. Also, the viability increase in assay [3] is -4.16%. Moreover, the viability in assay [4] was 92.3%; in assay [5] it was 93.2%. Also, in assay [6], the inhibition was 2.44%. In addition, the RAM network inhibition in assay [7] is 1.72%.
Regarding `COc1cc(OC)nc(NC(=O)C(C)C)n1`, the growth inhibition in assay [1] is -1.12%; in assay [2], 6.71%. For the same compound, in assay [3], the viability increase is -0.57%. Also, the viability in assay [4] is 104%; in assay [5], 97.3%. Besides, in assay [6], the inhibition is 1.01%. Further, the RAM network inhibition in assay [7] is 4.06%.
Consider `CCOC(=O)c1cnc2c(C)c(Cl)ccc2c1N1CCOCC1`, for which the figures for the growth inhibition in assay [1] and in assay [2] were -1.27% and -2.46%, respectively. Besides, in assay [3], the viability increase is -6.05%. For the same compound, the viability in assay [4] was 77%; in assay [5] it was 81.3%. In addition, in assay [6], the inhibition is 0.755%. Moreover, the RAM network inhibition in assay [7] is 3.29%.
`COc1cccc(-c2cc(N)nn2C(=O)Nc2ccc(Cl)cc2)c1`: the figures for the growth inhibition in assay [1] and in assay [2] were -15.4% and -29.3%, respectively. Besides, the viability increase in assay [3] was -2.28%. For the same compound, the viability in assay [4] was 105%; in assay [5] it was 90.7%. Also, in assay [6], the inhibition was -0.025%. Also, in assay [7], the RAM network inhibition was 0.22%.
As for `CCCSC1=C(C#N)C(c2ccc(O)c(OC)c2)CC(=O)N1` (stereo unspecified), the values for the growth inhibition in assay [1] and in assay [2] were -14.9% and -22.5%, respectively. For the same compound, the viability increase in assay [3] was -2.92%. Besides, the viability is 104% in assay [4] and 101% in assay [5]. Further, the inhibition in assay [6] is 1.66%. In assay [7], the RAM network inhibition was 1.36%.
Consider `CN(C)CCCN1C(=O)c2oc3ccc(F)cc3c(=O)c2C1c1cccnc1` (stereo unspecified), for which the growth inhibition in assay [1] is 4.42%; in assay [2], 7.96%. The viability increase in assay [3] was -1.1%. Also, the viability in assay [4] was 107%; in assay [5], 98.7%. Further, the inhibition in assay [6] is 2.9%. The RAM network inhibition in assay [7] was 2.14%.
Regarding `O=C(Cn1cc2c(n1)CCCC2)N1CCCC1`, the values for the growth inhibition in assay [1] and in assay [2] were -1.5% and 1.53%, respectively. Further, the viability increase in assay [3] was 0.07%. For the same compound, the viability was 95.5% in assay [4] and 96.6% in assay [5]. The inhibition in assay [6] is 1.14%. Also, the RAM network inhibition in assay [7] was 4.6%.
`CCN(CC)C(=O)CN(Cc1ccccc1)S(=O)(=O)c1ccc(F)cc1`: the growth inhibition in assay [1] is -8.49%; in assay [2] it was -11.4%. The viability increase in assay [3] was -0.99%. Moreover, the viability in assay [4] is 93.8%; in assay [5] it was 97.5%. Moreover, in assay [6], the inhibition is 1.32%. Further, the RAM network inhibition in assay [7] was 2.88%.
Take `COc1ccccc1-c1cc(C2CC2)nc(N)c1C#N`: the growth inhibition was -20.8% in assay [1] and -19.3% in assay [2]. In addition, the viability increase in assay [3] was -3.86%. Also, the figures for the viability in assay [4] and in assay [5] were 94.7% and 94.2%, respectively. The inhibition in assay [6] was -0.08%. In assay [7], the RAM network inhibition is 3.76%.
For `CC(C)NS(=O)(=O)c1ccc(CCC(=O)NCc2ccco2)cc1`, the figures for the growth inhibition in assay [1] and in assay [2] were -15.3% and -22.4%, respectively. Moreover, in assay [3], the viability increase is -3.3%. For the same compound, the viability in assay [4] is 93.1%; in assay [5] it was 97%. In assay [6], the inhibition was 1.55%. In addition, in assay [7], the RAM network inhibition was -0.53%.
On to `COCCN1C(=O)C(CC(=O)Nc2ccc(C(=O)O)cc2)SC1=Nc1ccccc1` (stereo unspecified), for which the results for the growth inhibition in assay [1] and in assay [2] were -12.5% and -19.2%, respectively. In addition, in assay [3], the viability increase is -2.07%. The viability was 96.4% in assay [4] and 97.6% in assay [5]. The inhibition in assay [6] is 2.39%. Further, the RAM network inhibition in assay [7] is 2.48%.
`CCCc1ccc(-c2ccc(C(=O)O)cc2)nc1`: the growth inhibition in assay [1] is 8.77%; in assay [2], 5.22%. In addition, the viability increase in assay [3] was -3.24%. Besides, the viability was 101% in assay [4] and 95.9% in assay [5]. Also, in assay [6], the inhibition was -0.425%. Moreover, the RAM network inhibition in assay [7] was -2.78%.

These data come from PubChem BioAssay.
